Results reported in ChEMBL document CHEMBL3091355, “Designing and synthesis of novel antimicrobial heterocyclic analogs of fatty acids” (2013).
Converted amounts (≈) assume the structure as drawn.

How the values were obtained:
Type in all cases: functional
[1] = tested on: Candida albicans; experiment: Fungicidal activity against Candida albicans clinical isolate by micro dilution method
[2] = tested on: Escherichia coli; experiment: Antibacterial activity against Escherichia coli ATCC 25922 after 24 hrs by broth micro dilution method; details: ATCC 25922, 24 h
Procedure, shortened: (§1)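 MIC by broth microdilution; growth read visually and spectrophotometrically. MIC taken as the lowest concentration giving complete inhibition of bacterial growth.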

[3] = tested on: Candida tropicalis; experiment: Antifungal activity against Candida tropicalis clinical isolate after 20 hrs by agar dilution method
[4] = tested on: Candida parapsilosis; experiment: Antifungal activity against Candida parapsilosis after 20 hrs by agar dilution method; details: Lodderomyces parapsilosis
[5] = tested on: Pseudomonas aeruginosa; experiment: Antibacterial activity against Pseudomonas aeruginosa ATCC 27853 after 24 hrs by broth micro dilution method; details: ATCC 27853, 24 h; procedure, shortened: as §1
[6] = tested on: Nakaseomyces glabratus; experiment: Antifungal activity against Candida glabrata after 20 hrs by agar dilution method
[7] = tested on: Streptococcus pyogenes; experiment: Antibacterial activity against Streptococcus pyogenes clinical isolate after 24 hrs by disc diffusion method
[8] = tested on: Candida albicans; experiment: Fungicidal activity against Candida albicans by micro dilution method
[9] = tested on: Candida albicans; experiment: Antifungal activity against Candida albicans clinical isolate after 20 hrs by agar dilution method
[10] = tested on: Klebsiella pneumoniae; experiment: Antibacterial activity against Klebsiella pneumoniae clinical isolate after 24 hrs by broth micro dilution method
[11] = tested on: Streptococcus pyogenes; experiment: Antibacterial activity against Streptococcus pyogenes clinical isolate after 24 hrs by broth micro dilution method
[12] = tested on: Candida parapsilosis; experiment: Antifungal activity against Candida parapsilosis clinical isolate after 20 hrs by agar dilution method; details: Lodderomyces parapsilosis
[13] = tested on: Candida parapsilosis; experiment: Fungicidal activity against Candida parapsilosis clinical isolate by micro dilution method; details: Lodderomyces parapsilosis
[14] = tested on: Candida albicans; experiment: Antifungal activity against Candida albicans after 20 hrs by agar dilution method
Procedure, shortened: (§2)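 Clinical Candida isolates purified and subcultured on SC, SCC and PDA media before testing. Compounds were dissolved in DMSO as a stock, then diluted into solid PDA medium to final concentrations of 0.0312 to 256.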

[15] = tested on: Escherichia coli; experiment: Antibacterial activity against Escherichia coli ATCC 25922 after 24 hrs by disc diffusion method
Procedure, shortened: (§3)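 Disk diffusion on agar; activity measured as the halo zone of inhibition around the disk.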

[16] = tested on: Pseudomonas aeruginosa; experiment: Bactericidal activity against Pseudomonas aeruginosa ATCC 27853 after 18 to 24 hrs; details: read-out: MBC99.9
Procedure, shortened: (§4)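 MBC taken as the lowest concentration that killed the bacteria completely.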

[17] = tested on: Pichia kudriavzevii; experiment: Antifungal activity against Candida krusei after 20 hrs by agar dilution method
[18] = tested on: Candida tropicalis; experiment: Fungicidal activity against Candida tropicalis by micro dilution method
[19] = tested on: Pseudomonas aeruginosa; experiment: Antibacterial activity against Pseudomonas aeruginosa ATCC 27853 after 24 hrs by disc diffusion method; procedure, shortened: as §3
[20] = tested on: Candida dubliniensis; experiment: Fungicidal activity against Candida dubliniensis by micro dilution method
[21] = tested on: Candida parapsilosis; experiment: Fungicidal activity against Candida parapsilosis by micro dilution method; details: Lodderomyces parapsilosis
[22] = tested on: Nakaseomyces glabratus; experiment: Fungicidal activity against Candida glabrata by micro dilution method
[23] = tested on: Klebsiella pneumoniae; experiment: Bactericidal activity against Klebsiella pneumoniae clinical isolate after 18 to 24 hrs; details: read-out: MBC99.9
[24] = tested on: Streptococcus pyogenes; experiment: Bactericidal activity against Streptococcus pyogenes clinical isolate after 18 to 24 hrs; details: read-out: MBC99.9
[25] = tested on: Pichia kudriavzevii; experiment: Fungicidal activity against Candida krusei by micro dilution method
[26] = tested on: Candida tropicalis; experiment: Fungicidal activity against Candida tropicalis clinical isolate by micro dilution method
[27] = tested on: Escherichia coli; experiment: Bactericidal activity against Escherichia coli ATCC 25922 after 18 to 24 hrs; details: read-out: MBC99.9; procedure, shortened: as §4
[28] = tested on: Staphylococcus aureus; experiment: Antibacterial activity against Staphylococcus aureus after 24 hrs by broth micro dilution method; procedure, shortened: as §1
[29] = tested on: Staphylococcus aureus; experiment: Bactericidal activity against Staphylococcus aureus after 18 to 24 hrs; details: read-out: MBC99.9; procedure, shortened: as §4
[30] = tested on: Candida tropicalis; experiment: Antifungal activity against Candida tropicalis after 20 hrs by agar dilution method
[31] = tested on: Staphylococcus aureus; experiment: Antibacterial activity against Staphylococcus aureus after 24 hrs by disc diffusion method; procedure, shortened: as §3
[32] = tested on: Candida dubliniensis; experiment: Antifungal activity against Candida dubliniensis after 20 hrs by agar dilution method
[33] = tested on: Klebsiella pneumoniae; experiment: Antibacterial activity against Klebsiella pneumoniae clinical isolate after 24 hrs by disc diffusion method
[34] = tested on: Candida tropicalis; experiment: Fungicidal activity against fluconazole, itraconazole-resistant Candida tropicalis clinical isolate by micro dilution method
[35] = tested on: Candida albicans; experiment: Antifungal activity against fluconazole, itraconazole-resistant Candida albicans clinical isolate after 20 hrs by agar dilution method; procedure, shortened: as §2
[36] = tested on: Candida tropicalis; experiment: Antifungal activity against fluconazole, itraconazole-resistant Candida tropicalis clinical isolate after 20 hrs by agar dilution method; procedure, shortened: as §2
[37] = tested on: Candida albicans; experiment: Fungicidal activity against fluconazole, itraconazole-resistant Candida albicans clinical isolate by micro dilution method

| SMILES | MFC [1] [µg/mL] | MIC [2] [µg/mL] | MIC90 [3] [µg/mL] | MIC90 [4] [µg/mL] | MIC [5] [µg/mL] | MIC90 [6] [µg/mL] | diameter of the inhibition zone (DIZ) [7] [mm] | MFC [8] [µg/mL] | MIC90 [9] [µg/mL] | MIC [10] [µg/mL] | MIC [11] [µg/mL] | MIC90 [12] [µg/mL] | MFC [13] [µg/mL] | MIC90 [14] [µg/mL] | diameter of the inhibition zone (DIZ) [15] [mm] | MBC [16] [µg/mL] | MIC90 [17] [µg/mL] | MFC [18] [µg/mL] | diameter of the inhibition zone (DIZ) [19] [mm] | MFC [20] [µg/mL] | other results |
| --- | --- | --- | --- | --- | --- | --- | --- | --- | --- | --- | --- | --- | --- | --- | --- | --- | --- | --- | --- | --- | --- |
| CCCc1cc(CCCCCCCCC(=O)O)on1 | > 256 | 50 (≈ 187 µM) | 128 (≈ 479 µM) | 128 (≈ 479 µM) | 100 (≈ 374 µM) | 128 (≈ 479 µM) | 21.6 | > 256 | > 256 | 50 (≈ 187 µM) | 50 (≈ 187 µM) | 256 (≈ 957 µM) | > 256 | > 256 | 25.7 | > 100 | > 256 | > 256 | 31.2 | 256 (≈ 957 µM) | MFC [21]: > 256 µg/mL; MFC [22]: > 256 µg/mL; MBC [23]: > 100 µg/mL; MBC [24]: 100 µg/mL (≈ 374 µM); MFC [25]: > 256 µg/mL; MFC [26]: > 256 µg/mL; MBC [27]: 100 µg/mL (≈ 374 µM); MIC [28]: 50 µg/mL (≈ 187 µM); MBC [29]: 100 µg/mL (≈ 374 µM); MIC90 [30]: > 256 µg/mL; diameter of the inhibition zone (DIZ) [31]: 19.2 mm; MIC90 [32]: 128 µg/mL (≈ 479 µM); diameter of the inhibition zone (DIZ) [33]: 18.3 mm |
| CCCC1=NOC(CCCCCCCCC(=O)OC)C1 (stereo not drawn) | 128 (≈ 452 µM) | 100 (≈ 353 µM) | > 256 | > 256 | 100 (≈ 353 µM) | > 256 | 20.2 | > 256 | > 256 | 100 (≈ 353 µM) | 50 (≈ 176 µM) | > 256 | > 256 | > 256 | 25.1 | > 100 | > 256 | > 256 | 30.1 | > 256 | MFC [21]: > 256 µg/mL; MFC [22]: > 256 µg/mL; MBC [23]: > 100 µg/mL; MBC [24]: 100 µg/mL (≈ 353 µM); MFC [25]: > 256 µg/mL; MFC [26]: 128 µg/mL (≈ 452 µM); MBC [27]: > 100 µg/mL; MIC [28]: 50 µg/mL (≈ 176 µM); MBC [29]: > 100 µg/mL; MIC90 [30]: > 256 µg/mL; diameter of the inhibition zone (DIZ) [31]: 18.1 mm; MIC90 [32]: > 256 µg/mL; diameter of the inhibition zone (DIZ) [33]: 17.1 mm |
| CCCCCCCCC1C(CCC)=NOC1CCCCCCCC(=O)OC (stereo not drawn) | > 256 | 25 (≈ 65.5 µM) | 128 (≈ 335 µM) | > 256 | 25 (≈ 65.5 µM) | 128 (≈ 335 µM) | 22.3 | 256 (≈ 671 µM) | 128 (≈ 335 µM) | 25 (≈ 65.5 µM) | 25 (≈ 65.5 µM) | 128 (≈ 335 µM) | > 256 | 128 (≈ 335 µM) | 26.7 | 50 (≈ 131 µM) | > 256 | > 256 | 31.3 | > 256 | MFC [34]: 128 µg/mL (≈ 335 µM); MIC90 [35]: > 256 µg/mL; MFC [21]: > 256 µg/mL; MFC [22]: > 256 µg/mL; MBC [23]: 100 µg/mL (≈ 262 µM); MBC [24]: 50 µg/mL (≈ 131 µM); MFC [25]: > 256 µg/mL; MFC [26]: > 256 µg/mL; MBC [27]: 50 µg/mL (≈ 131 µM); MIC [28]: 25 µg/mL (≈ 65.5 µM); MBC [29]: 100 µg/mL (≈ 262 µM); MIC90 [30]: 128 µg/mL (≈ 335 µM); diameter of the inhibition zone (DIZ) [31]: 21.6 mm; MIC90 [32]: 128 µg/mL (≈ 335 µM); MIC90 [36]: > 256 µg/mL; diameter of the inhibition zone (DIZ) [33]: 18.5 mm |
| CCCCCC[C@@H](O)CC1C(CCC)=NOC1CCCCCCCC(=O)OC (stereo partly drawn) | 256 (≈ 644 µM) | 25 (≈ 62.9 µM) | 64 (≈ 161 µM) | 32 (≈ 80.5 µM) | 25 (≈ 62.9 µM) | 32 (≈ 80.5 µM) | 23.2 | 256 (≈ 644 µM) | 32 (≈ 80.5 µM) | 25 (≈ 62.9 µM) | 25 (≈ 62.9 µM) | 128 (≈ 322 µM) | > 256 | 128 (≈ 322 µM) | 27.6 | 50 (≈ 126 µM) | 64 (≈ 161 µM) | > 256 | 32.5 | 256 (≈ 644 µM) | MIC90 [35]: 128 µg/mL (≈ 322 µM); MFC [37]: > 256 µg/mL; MFC [21]: 128 µg/mL (≈ 322 µM); MFC [22]: 256 µg/mL (≈ 644 µM); MBC [23]: 100 µg/mL (≈ 252 µM); MBC [24]: 50 µg/mL (≈ 126 µM); MFC [25]: 128 µg/mL (≈ 322 µM); MFC [26]: 256 µg/mL (≈ 644 µM); MBC [27]: 50 µg/mL (≈ 126 µM); MIC [28]: 25 µg/mL (≈ 62.9 µM); MBC [29]: 50 µg/mL (≈ 126 µM); MIC90 [30]: 64 µg/mL (≈ 161 µM); diameter of the inhibition zone (DIZ) [31]: 22.6 mm; MIC90 [32]: 32 µg/mL (≈ 80.5 µM); MIC90 [36]: > 256 µg/mL; diameter of the inhibition zone (DIZ) [33]: 19.2 mm |
